From PubChem BioAssay
D1 mod – allosteric modulators of human D1 dopamine receptor | HEK293 D1, CRE-luciferase, dopamine EC30 potentiation; actives deviate in either direction | B-score at 10 µM | hit rate 5.9% among 58,000 | AID 641;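 active = luminescence count or its row- and column-corrected plate score outside the 99.7% band of the plate's sample wells, on either side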
Target sequence (P21728 whole entry, looked up): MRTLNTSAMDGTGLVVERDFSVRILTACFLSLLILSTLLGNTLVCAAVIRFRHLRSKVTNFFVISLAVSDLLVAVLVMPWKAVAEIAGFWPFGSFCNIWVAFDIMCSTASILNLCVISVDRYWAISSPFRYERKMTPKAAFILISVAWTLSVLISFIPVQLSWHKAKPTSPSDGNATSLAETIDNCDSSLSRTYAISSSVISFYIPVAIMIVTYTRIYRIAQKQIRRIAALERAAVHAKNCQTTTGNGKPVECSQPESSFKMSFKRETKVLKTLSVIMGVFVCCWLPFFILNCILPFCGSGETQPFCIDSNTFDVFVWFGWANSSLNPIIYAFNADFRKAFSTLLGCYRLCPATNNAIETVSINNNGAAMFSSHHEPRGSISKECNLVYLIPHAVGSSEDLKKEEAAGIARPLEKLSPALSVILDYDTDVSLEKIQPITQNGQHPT
M1 antag – M1 muscarinic receptor (rat) antagonism; P08482; CHO-M1 cells, Fluo-4 calcium, ACh EC80 antagonist mode; stronger effect = lower value; B-score at 10 µM; hit rate 3.4% among 64,000;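 active = calcium fluorescence response, raw or row-and-column corrected B-score, differing from the plate sample mean either way at a set confidence level, mostly lower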
M1 ag – M1 muscarinic receptor agonism; CHO-M1 cells, Fluo-4 calcium fluorescence, agonist mode; stronger effect = higher value; B-score at 10 µM; hit rate 3% among 64,000;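 active = fluorescence rise, raw or as B-score row- and column-corrected plate score, outside the 99.7% band of its plate's samples, either direction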
HEK293 NFkB inh – lowers PMA/ionomycin-induced NF-kB signal in HEK293 cells; HEK-293 NF-kB luciferase reporter, luminescence; inhibition, % at 3 µM; hit rate 0.21% among 62,000; AID 465;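 active = inhibition above the mean of all tested compounds plus 3 SD, cut at about 40% in these data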;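 note: 0% = stimulated DMSO wells and 100% = 10 µM reference inhibitor 5653914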
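Reagent: PMA plus ionomycin mix as NF-kB-activating stimulus. Assay system: NF-kB luciferase reporter HEK-293 cells. Technique: luminescence from luciferase substrate reagent. Incubation: 1 h compound pre-incubation, 16 h PMA/ionomycin at 37 °C. Benchmarks: DMSO only as uninhibited control, 10 µM reference inhibitor as full inhibition. Repeats: tested once.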
Jurkat tox 60K – cytotoxic compounds reducing Jurkat cell viability. Jurkat E6.1 viability, ATP luminescence, 48 h. inhibition, % at 4 µM. hit rate 1.2% among 56,000. AID 463;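 active = inhibition above the mean inhibition of all tested compounds plus 3 SD, cut at about 28% in these data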
Htt clearance – compounds clearing mutant huntingtin protein. HeLa Exon1htt(103Q)mCFP, aggregate imaging; zero = plate's median compound well. inhibition, % at 1.5 µM. hit rate 0.42% among 47,000. AID 853;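 active = inhibition of aggregate fluorescence above about 70%, also judged a hit by eye on the cell image, limit read from the data, passing the limit was not always enough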;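 note: cells exposed to compound for three days before fixation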
D1 PAM confirm – confirmation of human D1 dopamine receptor allosteric modulators. shares compounds with D1 mod. HEK293 D1 CRE-luciferase, dopamine EC30 potentiation; stronger effect = higher value. luminescence at 10 µM. hit rate 88% among 2,200;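 active = luminescence in either of two replicates above the same-plate mean plus 3 SD of the low-dose dopamine control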
D1 ag no DA – D1 (human) signaling in absence of dopamine | shares compounds with D1 mod | HEK293 D1 CRE-luciferase, luminescence, no dopamine; stronger effect = higher value | luminescence at 10 µM | hit rate 0.8% among 1,900 | AID 646; in the data active = luminescence above about 3900
Isoprot counter – counter-screen for D1 modulators: isoproterenol response in HEK293 cells; HEK293 D1 CRE-luciferase, isoproterenol EC30 counter-screen; stronger effect = higher value; shares compounds with D1 mod; luminescence at 10 µM; hit rate 63% among 2,200; AID 647;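 active = luminescence in either replicate above plate mean of wells with a partly effective reference agonist dose plus 3 SD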;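 note: isoproterenol raises cAMP through native beta-adrenoceptor Gs so signal bypasses D1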
Active calls of the source: *. Hits are enriched below; roughly 9.5% of the tested compounds scored in any of these assays.

CCOC(=O)c1c(N)nn(C(=O)C(C)C)c1-c1ccccc1 was read as D1 mod 6.8*, M1 antag 0.276, M1 ag 0.614, HEK293 NFkB inh 12.6, Jurkat tox 60K -4.0, D1 PAM confirm 18276*, D1 ag no DA 1576 and Isoprot counter 4740*.
For CC1CCc2sc3ncnc(N4CCOCC4)c3c2C1 (stereo unspecified) the results were D1 mod 19.1*, M1 antag 0.112, M1 ag 1.1, HEK293 NFkB inh 4.7, Jurkat tox 60K 5.5, Htt clearance 28.9, D1 PAM confirm 14216*, D1 ag no DA 1432 and Isoprot counter 4860*.
Screening CCOC(=O)C1=C(C)Nc2ncnn2C1/C=C/c1ccccc1 (stereo unspecified) returned D1 mod 2.83*, M1 antag 0.274, M1 ag -0.119, HEK293 NFkB inh 12.1, Jurkat tox 60K 19.1, Htt clearance 28.7, D1 PAM confirm 11572*, D1 ag no DA 1448 and Isoprot counter 3632*.
Screening CCOc1ccc(-c2[nH]ncc2Oc2ccccc2OC)c(O)c1 returned D1 mod -0.823, M1 antag 0.0179, M1 ag 1.62, HEK293 NFkB inh 6.5, Jurkat tox 60K -1.7 and Htt clearance -3.2.
CC(=O)N1CCc2c(sc(NC(=O)c3ccc(S(=O)(=O)N(C)C)cc3)c2C#N)C1 was read as D1 mod 0.193, M1 antag 0.23, M1 ag -0.344, HEK293 NFkB inh 14.1, Jurkat tox 60K 0.2 and Htt clearance -22.7.
For CC1(C)C(=O)OC(C(=O)c2ccc(C(C)(C)C)cc2)C(C)(C)C1=O (stereo unspecified) the results were Htt clearance 8.3.
Screening N#Cc1nc(-c2ccc(F)cc2)oc1NCc1ccccc1 returned D1 mod 5.66*, M1 antag 0.144, M1 ag 0.14, HEK293 NFkB inh -0.2, Jurkat tox 60K -11.4, D1 PAM confirm 8092*, D1 ag no DA 1668 and Isoprot counter 2912.
Screening O=C(CN1C(=O)c2ccccc2S1(=O)=O)N1CCc2ccccc2C1 returned D1 mod -0.515, M1 antag -0.0942, M1 ag -0.808, HEK293 NFkB inh 2.4 and Jurkat tox 60K -4.8.
Screening CCOC(=O)Oc1ccc2oc(=O)cc(C)c2c1 returned D1 mod 0.69, HEK293 NFkB inh 17.6 and Jurkat tox 60K -1.8.
For CCCC(=O)Nc1ccc(NC(=O)C2CC2)cn1 the results were D1 mod 5.32*, M1 antag 1.05, M1 ag -0.632, HEK293 NFkB inh -5.0, Jurkat tox 60K -3.5, Htt clearance 8.4, D1 PAM confirm 5976*, D1 ag no DA 1712 and Isoprot counter 2456.
For c1ccc2c(c1)nc(N1CCN(C3CCCCC3)CC1)c1nnnn12 the results were D1 mod 0.343, M1 antag -0.927, M1 ag -0.492, HEK293 NFkB inh -2.6 and Jurkat tox 60K 1.7.
For C/C=C/Cn1c(SCCCc2ccccc2)nc2c1c(=O)[nH]c(=O)n2C the results were D1 mod 6.29*, M1 antag -0.282, M1 ag 0.138, HEK293 NFkB inh -0.6, Jurkat tox 60K 1.1, D1 PAM confirm 8184*, D1 ag no DA 1456 and Isoprot counter 2764.
COc1ccc(C2CC(c3cccc(OC)c3)n3nc(N)nc3N2)cc1 (stereo unspecified) was read as D1 mod -0.413, M1 antag 0.365, M1 ag -0.0911, HEK293 NFkB inh -4.2 and Jurkat tox 60K 0.8.
`Cc1cc(C(=O)Nc2nnc(-c3ccccc3)s2)no1` gave D1 mod 0.952, M1 antag -0.0338, M1 ag -0.246, HEK293 NFkB inh -13.1 and Jurkat tox 60K -10.4.
`CCOC(=O)c1c(C)c(C(=O)Nc2cc(OC)ccc2OC)c(C)n1CC` gave D1 mod 3.14*, M1 antag 0.343, M1 ag 0.781, HEK293 NFkB inh 9.7, Jurkat tox 60K 35.2*, Htt clearance 42.4, D1 PAM confirm 7504*, D1 ag no DA 1448 and Isoprot counter 3508*.
